# Reference: ChEMBL document CHEMBL1138867, “Design, synthesis, potency, and cytoselectivity of anticancer agents derived by parallel synthesis from alpha-aminosuberic acid” (J Med Chem, 2006)
# Key:
# Type in all cases: functional, cell-based
# NFF = test: Antiproliferative activity against human NFF cells
# How it was run: (§1)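 Cells cultured in RPMI 1640 with 10% heat-inactivated FCS, 3 mM HEPES, 5% CO2, 37 °C; NFF are primary neonatal foreskin fibroblasts. Cells were seeded at 5 × 10^3/well and left to adhere overnight. They were exposed to compound for 24 h, then the medium was replaced and cells grown a further 72 h. Survival was read by SRB staining at 564 nm, giving IC50.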
# MM96L = test: Antiproliferative activity against human MM96L cells; how it was run: as §1
# SK-MEL-28 = test: Antiproliferative activity against human SK-Mel-28 cells; how it was run: as §1
# A549 = test: Antiproliferative activity against human A549 cells; how it was run: as §1
# DU-145 = test: Antiproliferative activity against human DU145 cells; how it was run: as §1
# HOP-62 = test: Antiproliferative activity against human HOP62 cells; how it was run: as §1
# HT-29 = test: Antiproliferative activity against human HT29 cells; how it was run: as §1
# MCF7 = test: Antiproliferative activity against human MCF7 cells; how it was run: as §1
# SK-MEL-5 = test: Antiproliferative activity against human SK-Mel-5 cells; how it was run: as §1
# [1] = Antiproliferative activity against human H520 cells; details: NCI-H520; how it was run: as §1
# T47D = test: Antiproliferative activity against human T-47D cells; how it was run: as §1
# C180-13S = test: Antiproliferative activity against human C180-13S cells; how it was run: as §1
# [2] = Antiproliferative activity against human JAM cells; how it was run: as §1
# PC-3 = test: Antiproliferative activity against human PC3 cells; how it was run: as §1
# COLO 205 = test: Antiproliferative activity against human Colo205 cells; how it was run: as §1
IC50 (SK-MEL-28),IC50 (A549),IC50 (DU-145),IC50 (HT-29),IC50 (MCF7),IC50 (SK-MEL-5),IC50 (T47D),IC50 (PC-3),IC50 (COLO 205),Structure (SMILES),IC50 (NFF),IC50 (MM96L),IC50 (HOP-62),IC50 [1],IC50 (C180-13S),IC50 [2]
146 nM,248 nM,131 nM,334 nM,122 nM,70 nM,93 nM,528 nM,122 nM,O=C(CCCCC[C@H](NC(=O)OCc1ccccc1)C(=O)Nc1cccc2cccnc12)NO,452 nM,43 nM,226 nM,118 nM,124 nM,194 nM
168 nM,335 nM,149 nM,307 nM,149 nM,102 nM,197 nM,531 nM,272 nM,O=C(CCCCC[C@H](NC(=O)c1ccc(Br)cc1)C(=O)Nc1ccc(-c2ccccc2)cc1)NO,190 nM,70 nM,261 nM,117 nM,158 nM,182 nM
,,,,,,,,,O=C(CCCCCC(NC(=O)c1ccco1)C(=O)NCc1ccccc1)NO (stereo unspecified),4600 nM,200 nM,,,,
,,,,,,,,,O=C(/C=C/c1c[nH]c2ccccc12)N[C@@H](CCCCCC(=O)NO)C(=O)NCc1ccccc1,10400 nM,3240 nM,,,,
,,,,,,,,,O=C(CCCCC[C@H](NC(=O)CCCc1c[nH]c2ccccc12)C(=O)NCc1ccccc1)NO,7030 nM,1850 nM,,,,
73 nM,148 nM,61 nM,178 nM,35 nM,32 nM,45 nM,220 nM,223 nM,CN(C)c1ccc(C(=O)N[C@@H](CCCCCC(=O)NO)C(=O)Nc2cccc3cccnc23)cc1,570 nM,20 nM,137 nM,63 nM,65 nM,85 nM
